Experimental data reported in ChEMBL document CHEMBL4028905, “A Unique Approach to Design Potent and Selective Cyclic Adenosine Monophosphate Response Element Binding Protein, Binding Protein (CBP) Inhibitors” (J Med Chem, 2017).
Active and inactive are the calls of the source. The calls are words filed in the database; no cut-off is given here.

Experiments:
[1] = target: Bromodomain-containing protein 4 (Homo sapiens, UniProt O60885); assay: Inhibition of His tagged recombinant BRD4 bromodomain 1 (unknown origin) by TR-FRET assay
Procedure, shortened: (§1)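 Recombinant His-tagged bromodomains purified by Ni affinity, tag removed with thrombin, checked by mass spectrometry. Assay is TR-FRET competition against a biotinylated small-molecule ligand. Normalized inhibition vs concentration fit to 4-parameter Hill equation; […] for optimization.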

Homo sapiens [2] = organism: Homo sapiens; assay: Selectivity ratio of IC50 for His tagged recombinant BRD4 bromodomain 1 (unknown origin) to IC50 for His tagged recombinant CBP (unknown origin)
[3] = Intrinsic clearance in mouse liver microsomes at 1 uM in presence of NADPH by LC-MS/MS analysis; assay type: ADME, microsome; conditions: read-out: CLH
[4] = Intrinsic clearance in human liver microsomes at 1 uM in presence of NADPH by LC-MS/MS analysis; assay type: ADME, microsome; conditions: read-out: CLH
[5] = target: CREB-binding protein/Histone acetyltransferase p300 (Homo sapiens, UniProt Q09472+Q92793); assay: Inhibition of P300/CBP in human MV4-11 cells assessed as reduction in MYC expression after 4 hrs by luminescence based assay; assay type: cell-based
Procedure, shortened: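 MV-4-11 cells plated at 10,000 per well in RPMI1640 with 10% FBS and 2 mM L-glutamine. Compounds added in DMSO at a final 0.1% and incubated 4 h at 37 °C before MYC expression read-out; EC50 derived.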

[6] = Intrinsic clearance in rat liver microsomes at 1 uM in presence of NADPH by LC-MS/MS analysis; assay type: ADME, microsome; conditions: read-out: CLH
CREB-binding protein [7] = target: T1, CREB-binding protein (Homo sapiens, UniProt Q92793); assay: Inhibition of His tagged recombinant CBP (unknown origin) by TR-FRET assay; procedure, shortened: as §1
Target sequence in this assay (Q92793 whole entry): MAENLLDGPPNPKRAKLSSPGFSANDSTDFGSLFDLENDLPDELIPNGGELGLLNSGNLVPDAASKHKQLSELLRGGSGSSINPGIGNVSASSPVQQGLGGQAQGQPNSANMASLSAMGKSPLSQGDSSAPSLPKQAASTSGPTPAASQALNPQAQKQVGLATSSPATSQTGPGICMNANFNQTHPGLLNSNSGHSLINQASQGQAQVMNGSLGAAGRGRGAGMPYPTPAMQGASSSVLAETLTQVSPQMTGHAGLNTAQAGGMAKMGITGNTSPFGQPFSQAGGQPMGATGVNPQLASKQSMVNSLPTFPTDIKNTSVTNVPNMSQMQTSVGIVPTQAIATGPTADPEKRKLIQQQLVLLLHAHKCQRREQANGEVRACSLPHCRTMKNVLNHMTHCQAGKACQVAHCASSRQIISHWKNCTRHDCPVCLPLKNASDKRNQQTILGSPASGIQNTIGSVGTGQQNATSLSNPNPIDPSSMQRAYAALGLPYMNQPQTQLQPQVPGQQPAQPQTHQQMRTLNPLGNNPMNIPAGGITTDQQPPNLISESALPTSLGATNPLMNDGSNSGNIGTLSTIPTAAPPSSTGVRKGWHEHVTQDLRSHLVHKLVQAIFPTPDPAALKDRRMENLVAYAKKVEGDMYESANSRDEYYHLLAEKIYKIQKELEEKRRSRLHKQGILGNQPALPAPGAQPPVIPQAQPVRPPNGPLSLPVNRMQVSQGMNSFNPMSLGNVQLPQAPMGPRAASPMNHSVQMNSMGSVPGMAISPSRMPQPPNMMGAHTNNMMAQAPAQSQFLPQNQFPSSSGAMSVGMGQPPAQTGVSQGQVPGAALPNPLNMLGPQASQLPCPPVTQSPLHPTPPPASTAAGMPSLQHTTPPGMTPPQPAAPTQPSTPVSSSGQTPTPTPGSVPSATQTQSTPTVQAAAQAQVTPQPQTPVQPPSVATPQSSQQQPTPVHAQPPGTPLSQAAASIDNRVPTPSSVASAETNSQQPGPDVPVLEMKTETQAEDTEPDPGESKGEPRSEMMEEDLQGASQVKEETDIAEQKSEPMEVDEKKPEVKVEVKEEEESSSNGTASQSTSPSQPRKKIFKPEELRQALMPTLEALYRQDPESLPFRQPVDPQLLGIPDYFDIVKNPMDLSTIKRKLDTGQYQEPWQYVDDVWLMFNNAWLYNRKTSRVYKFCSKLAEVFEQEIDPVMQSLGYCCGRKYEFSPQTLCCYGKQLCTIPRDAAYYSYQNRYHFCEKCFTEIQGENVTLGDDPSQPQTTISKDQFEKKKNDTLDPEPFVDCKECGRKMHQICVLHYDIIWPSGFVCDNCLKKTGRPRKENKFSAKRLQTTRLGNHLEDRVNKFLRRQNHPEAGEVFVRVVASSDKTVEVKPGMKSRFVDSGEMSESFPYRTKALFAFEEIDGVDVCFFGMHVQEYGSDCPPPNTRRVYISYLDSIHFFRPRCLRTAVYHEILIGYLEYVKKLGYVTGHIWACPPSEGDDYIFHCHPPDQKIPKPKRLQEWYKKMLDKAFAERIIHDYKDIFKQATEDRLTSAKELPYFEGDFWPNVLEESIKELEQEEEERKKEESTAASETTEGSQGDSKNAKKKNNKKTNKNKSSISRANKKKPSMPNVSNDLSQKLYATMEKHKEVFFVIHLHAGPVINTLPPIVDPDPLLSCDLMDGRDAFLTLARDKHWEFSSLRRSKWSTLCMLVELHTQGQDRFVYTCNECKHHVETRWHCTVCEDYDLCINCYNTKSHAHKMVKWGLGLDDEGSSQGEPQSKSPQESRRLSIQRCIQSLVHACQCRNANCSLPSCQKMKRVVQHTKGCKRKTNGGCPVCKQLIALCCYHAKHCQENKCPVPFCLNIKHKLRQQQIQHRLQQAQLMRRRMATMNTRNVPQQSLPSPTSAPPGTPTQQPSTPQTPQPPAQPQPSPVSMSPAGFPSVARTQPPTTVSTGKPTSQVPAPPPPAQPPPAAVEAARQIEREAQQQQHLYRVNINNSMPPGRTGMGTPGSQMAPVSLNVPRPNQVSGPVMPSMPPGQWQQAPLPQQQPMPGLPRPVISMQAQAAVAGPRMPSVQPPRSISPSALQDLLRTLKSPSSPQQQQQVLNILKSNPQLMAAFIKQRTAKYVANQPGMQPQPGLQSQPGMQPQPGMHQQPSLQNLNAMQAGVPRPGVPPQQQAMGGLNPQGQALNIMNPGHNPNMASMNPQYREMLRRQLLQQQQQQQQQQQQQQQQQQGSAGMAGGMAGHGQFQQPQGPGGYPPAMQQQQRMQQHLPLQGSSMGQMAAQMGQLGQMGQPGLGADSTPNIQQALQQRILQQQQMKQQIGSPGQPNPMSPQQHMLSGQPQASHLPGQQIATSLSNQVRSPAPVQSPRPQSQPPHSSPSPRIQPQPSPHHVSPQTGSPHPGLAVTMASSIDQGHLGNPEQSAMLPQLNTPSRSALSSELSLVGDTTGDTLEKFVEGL

CREB-binding protein [8] = target: T1, CREB-binding protein; assay: Inhibition of His tagged recombinant CBP (unknown origin) at 50 uM by HTS assay
Procedure, shortened: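 HTS TR-FRET competition of biotinylated ligand binding to recombinant His-tagged CBP bromodomain (tag thrombin-cleaved after Ni affinity). Highest concentration tested 50 μM. IC50 from 4-parameter Hill fit of normalized inhibition, reported as geometric mean of 2–8 replicates.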
Target sequence in this assay (Q92793 2-2442 limits assumed): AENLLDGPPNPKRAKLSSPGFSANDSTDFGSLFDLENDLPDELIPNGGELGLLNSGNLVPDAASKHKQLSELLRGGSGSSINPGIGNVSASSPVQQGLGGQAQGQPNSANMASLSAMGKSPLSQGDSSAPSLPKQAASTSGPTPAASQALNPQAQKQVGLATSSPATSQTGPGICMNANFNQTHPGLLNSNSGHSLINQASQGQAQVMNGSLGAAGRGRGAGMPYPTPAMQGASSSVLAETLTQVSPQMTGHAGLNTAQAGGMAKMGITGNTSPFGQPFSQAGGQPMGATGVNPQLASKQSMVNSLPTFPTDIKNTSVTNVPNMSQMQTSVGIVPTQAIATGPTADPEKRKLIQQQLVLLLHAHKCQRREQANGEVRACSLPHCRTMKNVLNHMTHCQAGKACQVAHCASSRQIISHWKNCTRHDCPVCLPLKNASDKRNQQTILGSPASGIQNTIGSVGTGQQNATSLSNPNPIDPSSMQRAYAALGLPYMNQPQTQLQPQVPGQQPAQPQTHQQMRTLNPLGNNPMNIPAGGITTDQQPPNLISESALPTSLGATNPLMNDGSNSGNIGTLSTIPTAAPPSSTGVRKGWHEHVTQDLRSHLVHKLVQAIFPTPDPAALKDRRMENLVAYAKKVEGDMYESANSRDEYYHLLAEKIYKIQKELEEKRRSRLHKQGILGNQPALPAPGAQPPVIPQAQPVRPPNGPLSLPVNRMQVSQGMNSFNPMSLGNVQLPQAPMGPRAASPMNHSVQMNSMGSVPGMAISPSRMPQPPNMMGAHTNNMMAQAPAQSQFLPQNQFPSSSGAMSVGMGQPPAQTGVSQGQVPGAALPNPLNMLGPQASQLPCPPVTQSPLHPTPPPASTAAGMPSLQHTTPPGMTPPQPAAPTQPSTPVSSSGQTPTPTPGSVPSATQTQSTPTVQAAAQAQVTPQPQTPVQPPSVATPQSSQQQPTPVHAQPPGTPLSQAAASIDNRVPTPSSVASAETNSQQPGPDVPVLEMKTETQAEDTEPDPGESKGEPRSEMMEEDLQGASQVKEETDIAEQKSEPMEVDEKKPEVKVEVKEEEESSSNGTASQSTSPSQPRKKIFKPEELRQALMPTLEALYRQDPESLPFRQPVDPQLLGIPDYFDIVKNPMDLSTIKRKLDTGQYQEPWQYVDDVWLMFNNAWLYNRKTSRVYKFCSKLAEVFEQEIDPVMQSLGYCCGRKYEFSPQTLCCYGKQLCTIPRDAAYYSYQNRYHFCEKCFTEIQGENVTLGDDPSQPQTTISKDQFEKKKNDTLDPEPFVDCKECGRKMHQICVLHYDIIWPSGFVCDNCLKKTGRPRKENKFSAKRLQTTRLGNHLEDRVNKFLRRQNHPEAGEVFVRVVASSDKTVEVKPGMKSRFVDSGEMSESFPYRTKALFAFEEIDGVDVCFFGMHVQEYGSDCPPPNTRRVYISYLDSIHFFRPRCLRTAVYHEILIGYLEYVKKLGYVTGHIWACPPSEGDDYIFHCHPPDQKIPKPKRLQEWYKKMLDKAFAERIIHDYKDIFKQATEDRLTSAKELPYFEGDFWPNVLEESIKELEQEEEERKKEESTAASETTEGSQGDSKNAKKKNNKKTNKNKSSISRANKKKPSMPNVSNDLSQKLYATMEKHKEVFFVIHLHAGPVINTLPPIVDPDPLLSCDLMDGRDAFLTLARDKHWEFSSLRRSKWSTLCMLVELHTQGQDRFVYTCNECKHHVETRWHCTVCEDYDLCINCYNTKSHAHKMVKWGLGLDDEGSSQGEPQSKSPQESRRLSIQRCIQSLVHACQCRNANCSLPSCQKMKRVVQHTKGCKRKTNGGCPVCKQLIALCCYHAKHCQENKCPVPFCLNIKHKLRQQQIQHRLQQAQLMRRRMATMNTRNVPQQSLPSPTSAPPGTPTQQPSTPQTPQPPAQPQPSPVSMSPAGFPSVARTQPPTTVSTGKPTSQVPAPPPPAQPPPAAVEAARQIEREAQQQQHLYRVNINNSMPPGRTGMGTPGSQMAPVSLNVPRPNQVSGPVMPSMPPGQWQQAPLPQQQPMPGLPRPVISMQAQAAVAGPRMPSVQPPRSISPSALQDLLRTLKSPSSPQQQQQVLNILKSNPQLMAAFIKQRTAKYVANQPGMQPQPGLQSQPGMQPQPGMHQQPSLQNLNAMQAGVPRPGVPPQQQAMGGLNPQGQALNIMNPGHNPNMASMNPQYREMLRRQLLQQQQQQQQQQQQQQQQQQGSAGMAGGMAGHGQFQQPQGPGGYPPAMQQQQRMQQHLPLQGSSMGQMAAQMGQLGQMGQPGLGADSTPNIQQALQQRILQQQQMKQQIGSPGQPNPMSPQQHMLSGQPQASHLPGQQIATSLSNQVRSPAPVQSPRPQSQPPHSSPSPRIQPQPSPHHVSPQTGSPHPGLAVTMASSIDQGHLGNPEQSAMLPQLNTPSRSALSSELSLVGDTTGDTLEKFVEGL

Homo sapiens [9] = organism: Homo sapiens; assay: Selectivity ratio of IC50 for His tagged recombinant CBP (unknown origin) to IC50 for His tagged recombinant BRD4 bromodomain 1 (unknown origin)
[10] = target: T2, Bromodomain-containing protein 9 (Homo sapiens, UniProt Q9H8M2); assay: Inhibition of His tagged recombinant BRD9 (unknown origin) by TR-FRET assay; procedure, shortened: as §1
T2 sequence (Q9H8M2 whole entry): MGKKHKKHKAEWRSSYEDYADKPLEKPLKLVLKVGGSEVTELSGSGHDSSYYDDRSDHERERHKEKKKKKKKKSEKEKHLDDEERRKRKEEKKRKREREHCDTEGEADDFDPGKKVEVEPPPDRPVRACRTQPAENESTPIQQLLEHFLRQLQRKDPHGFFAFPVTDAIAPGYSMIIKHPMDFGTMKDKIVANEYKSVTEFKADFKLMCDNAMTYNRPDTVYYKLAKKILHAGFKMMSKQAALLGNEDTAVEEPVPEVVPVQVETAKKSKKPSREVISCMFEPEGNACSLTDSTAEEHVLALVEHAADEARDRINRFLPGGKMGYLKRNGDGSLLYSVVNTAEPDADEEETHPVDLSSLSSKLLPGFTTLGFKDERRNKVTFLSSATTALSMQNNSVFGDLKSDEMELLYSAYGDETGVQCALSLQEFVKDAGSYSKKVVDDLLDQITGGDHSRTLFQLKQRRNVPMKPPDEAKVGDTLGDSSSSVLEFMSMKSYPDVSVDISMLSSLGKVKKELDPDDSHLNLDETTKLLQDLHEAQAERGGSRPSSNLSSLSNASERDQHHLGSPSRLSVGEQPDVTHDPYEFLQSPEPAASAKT

[11] = target: Chromatin remodeling regulator CECR2 (Homo sapiens, UniProt Q9BXF3); assay: Inhibition of His tagged recombinant CECR2 (unknown origin) by TR-FRET assay; procedure, shortened: as §1

Structure (SMILES) | IC50 [1] [µM] | Ratio IC50 (Homo sapiens [2]) | IC50 (CREB-binding protein [7]) [µM] | other results
Cn1cc(-c2cc3c(cc2C(F)F)N(c2cc(N4CCOCC4)c4c(c2)n(C)c(=O)n4C)CCC3)cn1 | 1.1 | 310 | 0.0036 | CLint scaled at 1 µM [3]: 48 mL/min/kg; CLint scaled at 1 µM [4]: 15 mL/min/kg; EC50 [5]: 0.012 µM; CLint scaled at 1 µM [6]: 23 mL/min/kg
CC(=O)N1CCc2c(cc(-c3cccc(Cl)c3)c(=O)n2CC2CC2)C1 | 52 | 96 | 0.54 | –
CC(=O)N1CCCc2cc(N3CCCc4cc(-c5cnn(C)c5)c(C(F)F)cc43)ccc21 | 6.9 | > 15 | 0.45 | –
COC(=O)c1c[nH]c2ccccc12 | > 100 | > 1 | 99 | inhibition (CREB-binding protein [8]): Active
CNC(=O)Nc1cc(OC)cc(NC(=O)NS(=O)(=O)c2cc(C)c(CCOC)s2)n1 | > 20 | > 74 | 0.27 | –
Cn1cc(-c2cc3c(cc2C(F)F)N(c2ccc4c(c2)n(C)c(=O)n4C)CCC3)cn1 | 4.1 | 210 | 0.02 | CLint scaled at 1 µM [3]: 61 mL/min/kg; CLint scaled at 1 µM [4]: 16 mL/min/kg; EC50 [5]: 1 µM; CLint scaled at 1 µM [6]: 38 mL/min/kg
C[C@H]1Nc2c(cccc2N2CCCc3cc(-c4cnn(C)c4)c(C(F)F)cc32)NC1=O | > 20 | – | – | –
Cc1ccc(S(=O)(=O)Nc2ccc3c(c2)CCC(=O)N3C)s1 | 5.2 | 0.23 | 23 | Ratio IC50 (Homo sapiens [9]): 4.4
CN1C(=O)CCc2ccc(N3CCCc4cc(-c5cnn(C)c5)c(C(F)F)cc43)cc21 | > 20 | > 530 | 0.038 | –
CNC(=O)c1ccc2nccc(N3CCCc4cc(-c5cnn(C)c5)c(C(F)F)cc43)c2c1 | > 20 | > 590 | – | –
CNC(=O)c1c[nH]c2ccc(N3CCCc4cc(-c5cnn(C)c5)c(C(F)F)cc43)cc12 | 12 | 1300 | 0.0095 | CLint scaled at 1 µM [3]: 47 mL/min/kg; CLint scaled at 1 µM [4]: 13 mL/min/kg; EC50 [5]: 2.2 µM; CLint scaled at 1 µM [6]: 20 mL/min/kg
COc1cccc2c1N(CCCNC(=O)c1cccc3c1N[C@H](C)C(=O)N3)CCC2 | 13 | 22 | – | –
CC(=O)N1CCc2c(cc(N3CCCc4cc(-c5cnn(C)c5)c(C(F)F)cc43)c(=O)n2C)C1 | > 20 | > 430 | – | –
CNC(=O)c1c[nH]c2cnc(N3CCCc4cc(-c5cnn(C)c5)c(C(F)F)cc43)cc12 | 3.9 | 780 | – | CLint scaled at 1 µM [3]: 39 mL/min/kg; CLint scaled at 1 µM [4]: 6.9 mL/min/kg; EC50 [5]: 0.36 µM; CLint scaled at 1 µM [6]: 17 mL/min/kg
CCC(=O)N1CCCc2cc(NS(=O)(=O)c3ccc(F)cc3C)ccc21 | 74 | 25 | 3 | –
CNC(=O)N1CCOc2ccc(N3CCCc4cc(-c5cnn(C)c5)c(C(F)F)cc43)cc2C1 | 7.4 | 570 | 0.013 | –
Cn1cc(-c2cc3c(cc2C(F)F)N(c2ccc4sc(=O)n(C)c4c2)CCC3)cn1 | 18 | – | – | CLint scaled at 1 µM [3]: 71 mL/min/kg; CLint scaled at 1 µM [4]: 17 mL/min/kg; CLint scaled at 1 µM [6]: 39 mL/min/kg
C[C@@H]1CC(=O)Nc2cccc(-c3ccc4c(c3)c(-c3cnn(C)c3)nn4C)c2N1 | – | 370 | – | –
C[C@@H]1CC(=O)Nc2cccc(N3CCCc4cc(-c5cnn(C)c5)c(C(F)F)cc43)c2N1 | 4.5 | 1300 | 0.0034 | IC50 [10]: > 20 µM; IC50 [11]: > 20 µM
CCC(=O)N1CCOc2c(cc(-c3ccc(OC)c(OC)c3)cc2OC[C@H]2CCCN(C)C2)C1 | – | 34 | – | –
CNC(=O)Nc1cc(OC)cc(N2CCCc3cc(-c4cnn(C)c4)c(C(F)F)cc32)n1 | > 20 | > 170 | – | –
CNC(=O)c1cnn2ccc(N3CCCc4cc(-c5cnn(C)c5)c(C(F)F)cc43)nc12 | > 20 | > 14 | 1.4 | –
CNC(=O)c1cnn2c(C3CCCN3)ccnc12 (stereo not given) | > 84 | > 2.6 | 32 | –
Cn1c(=O)sc2cc(N)ccc21 | > 100 | – | > 100 | inhibition (CREB-binding protein [8]): Active
CCOC(=O)c1cnc2ccc(C(=O)OC)cc2c1Nc1cccc(C(=O)O)c1 | > 20 | > 87 | 0.23 | –
